These results are taken from ChEMBL document CHEMBL2331334, “Hybrid furoxanyl N-acylhydrazone derivatives as hits for the development of neglected diseases drug candidates” (Eur J Med Chem, 2013).

Converted amounts (≈) assume the structure as drawn.

The subject of test [1] is Mycobacterium tuberculosis. In words: Antimycobacterial activity against multidrug-resistant Mycobacterium tuberculosis clinical isolate assessed as growth inhibition after 5 days by MTT assay. Conditions: 120 h. The format is functional. The method in brief:
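MTB inoculum made from 20–30-day slant growth in Tween 80/0.2% BSA, adjusted to McFarland No. 1, then diluted in 7H9GC broth (Middlebrook 7H9, glycerol, Casitone, OADC). Final inoculum about 1.2 × 10^6 CFU/mL. Compounds taken from DMSO stock to final 0.4–25 in broth, with a DMSO control. Plates run 5 days at 37 °C, then tetrazolium (MTT)–Tween 80 added for a further 24 h at 37 °C. Read-out is MIC.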
Background: Tetrazolium dyes change colour on reduction, which living cells bring about.

Test [2] is described as follows: Selectivity index, ratio of IC50 for mouse J774.1 cells to MIC for multidrug-resistant Mycobacterium tuberculosis clinical isolate. Type of test: functional. The method, boiled down: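 Cytotoxicity: J774.1 macrophages in DMEM with 4 mM L-glutamine and 10% heat-inactivated FCS, seeded at 5 × 10^4/well, attached 48 h at 37 °C, 5% CO2. Exposed 48 h to 12.5–400.0 µM compound or vehicle. MTT at 0.1 mg/mL final for 3 h, formazan dissolved in DMSO/glycine buffer pH 10.5, A560 read. IC50 by linear regression, divided by the MIC against the same MTB strain.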

Consider `Cc1c(/C=N/NC(=O)c2cnn(-c3ccccc3)c2)no[n+]1[O-]`, for which the MIC (as a rule, the smallest concentration in the dilution series that meets the test's criterion for growth inhibition) in test [1] was greater than 80.1 µM.
On to `Cc1c(C(=O)N/N=C/c2ccc([N+](=O)[O-])cc2)no[n+]1[O-]`, for which, in test [1], the MIC is greater than 85.9 µM.
On the same count and under the same terms, for `Cc1[nH]cnc1C(=O)N/N=C/c1c(-c2ccccc2)no[n+]1[O-]` the value was greater than 80.1 µM.
Same read-out and setting: as for `Cc1c(C(=O)N/N=C/c2ccc(Br)cc2)no[n+]1[O-]`, the figure is greater than 74 µM.
For the molecule `Cc1nc2ccccn2c1C(=O)N/N=C/c1ccc2no[n+]([O-])c2c1`, in test [2], the “Selectivity Index” value amounted to 3.7. In test [1], the MIC is 38.6 µM (≈ 13 µg/mL).
Consider `Cc1c(/C=N/NC(=O)c2ccc3c(c2)OCO3)no[n+]1[O-]`, for which the MIC in test [1] was greater than 86.2 µM.
Turning to `Cc1c(C(=O)N/N=C/c2ccc3c(c2)OCO3)no[n+]1[O-]`, in test [1], the MIC was greater than 86.2 µM.
On to `Cc1nc2ccccn2c1C(=O)N/N=C/c1c(-c2ccccc2)no[n+]1[O-]`, for which, in test [2], the “Selectivity Index” value amounted to 6.5. Further, in test [1], the minimum inhibitory concentration (MIC) worked out at 8.6 µM (≈ 3.12 µg/mL).
As to `O=C(N/N=C/c1c(-c2ccccc2)no[n+]1[O-])c1ccncc1`, the “Selectivity Index” value in test [2] is greater than 40. Besides, in test [1], the MIC worked out at 10.1 µM (≈ 3.12 µg/mL).
As to `Cc1c(C(=O)N/N=C/c2ccccn2)no[n+]1[O-]`, the MIC in test [1] is greater than 101 µM.
The same measure, in the same setting: for `Cc1c(C(=O)N/N=C/c2cccc(O)c2)no[n+]1[O-]` the value was greater than 95.4 µM; for `O=C(N/N=C/c1c(-c2ccccc2)no[n+]1[O-])c1ccc2c(c1)OCO2`, greater than 71 µM.
On to `Cc1[nH]cnc1C(=O)N/N=C/c1ccc2no[n+]([O-])c2c1`, for which, in test [2], the “Selectivity Index” value came out at 1.5. Besides, in test [1], the MIC came out at 21.9 µM (≈ 6.27 µg/mL).
Turning to `Cc1c(C(=O)N/N=C/c2ccc3no[n+]([O-])c3c2)no[n+]1[O-]`, in test [1], the MIC amounted to 82.2 µM (≈ 25 µg/mL).
On to `CC(=O)Nc1ccc(/C=N/NC(=O)c2no[n+]([O-])c2C)cc1`, for which the MIC in test [1] is greater than 82.5 µM.
For `Cc1c(C(=O)N/N=C/c2ccc(C(F)(F)F)cc2)no[n+]1[O-]`, the MIC in test [1] was greater than 79.6 µM.
For the molecule `O=C(N/N=C/c1ccc2no[n+]([O-])c2c1)c1cccnc1`, in test [2], the “Selectivity Index” value came to 1.4. For the same molecule, the MIC in test [1] was found to be 22.1 µM (≈ 6.26 µg/mL).
Turning to `O=C(N/N=C/c1ccc2nonc2c1)c1cccnc1`, in test [2], the “Selectivity Index” value turned out to be 5. The MIC in test [1] is 46.8 µM (≈ 12.5 µg/mL).
As for `O=C(N/N=C/c1ccc2no[n+]([O-])c2c1)c1cnn(-c2ccccc2)c1`, the minimal inhibitory concentration (MIC) in test [1] is greater than 17.9 µM.
Turning to `Cc1nc2ccccn2c1C(=O)N/N=C/c1no[n+]([O-])c1C`, the MIC in test [1] is greater than 83.3 µM.
Take `COc1ccc(/C=N/NC(=O)c2no[n+]([O-])c2C)cc1O`: the minimal inhibitory concentration (MIC) in test [1] was greater than 85.6 µM.
Regarding `O=C(N/N=C/c1c(-c2ccccc2)no[n+]1[O-])c1cnn(-c2ccccc2)c1`, the MIC in test [1] is greater than 66.8 µM.
Regarding `Cc1c(C(=O)N/N=C/c2ccc(N(C)C)cc2)no[n+]1[O-]`, the MIC in test [1] is greater than 86.5 µM.
Regarding `NNC(=O)c1ccncc1` [ISONIAZID], in test [2], the “Selectivity Index” value is greater than 9. Further, in test [1], the MIC was found to be 45.6 µM (≈ 6.25 µg/mL).
In the case of `O=C(N/N=C/c1ccc2no[n+]([O-])c2c1)c1ccc2c(c1)OCO2`, the MIC in test [1] was greater than 76.7 µM.
The same measure, in the same setting: for `Cc1c(C(=O)N/N=C/c2ccc([N+](=O)[O-])o2)no[n+]1[O-]` the value was 44.5 µM (≈ 12.5 µg/mL); for `Cc1c(C(=O)N/N=C/c2ccco2)no[n+]1[O-]`, greater than 106 µM; for `Cc1c(C(=O)N/N=C/c2c(-c3ccccc3)no[n+]2[O-])no[n+]1[O-]`, greater than 75.8 µM.
Same read-out and setting: for `COc1cc(/C=N/NC(=O)c2no[n+]([O-])c2C)ccc1O` the value was greater than 85.6 µM; for `Cc1c(C(=O)N/N=C/c2ccc(C(=O)O)cc2)no[n+]1[O-]`, greater than 86.2 µM.
Still for that read-out and setting: for `COc1cc(/C=N/NC(=O)c2no[n+]([O-])c2C)cc(OC)c1OC` the value was greater than 74.4 µM.
On to `O=C(N/N=C/c1ccc2no[n+]([O-])c2c1)c1ccncc1`, for which the “Selectivity Index” value in test [2] was 12. Also, the MIC in test [1] turned out to be 11 µM (≈ 3.12 µg/mL).
Turning to `Cc1[nH]cnc1C(=O)N/N=C/c1no[n+]([O-])c1C`, the MIC in test [1] is greater than 100 µM.
`O=C(N/N=C/c1ccc2nonc2c1)c1ccncc1`: the MIC in test [1] is greater than 93.6 µM.
For `Cc1c(/C=N/NC(=O)c2ccncc2)no[n+]1[O-]`, the MIC in test [1] is greater than 25.4 µM.
On the same count and under the same terms, as for `Cc1c(/C=N/NC(=O)c2cccnc2)no[n+]1[O-]`, the figure is greater than 101 µM; as for `Cc1c(C(=O)N/N=C/c2ccccc2)no[n+]1[O-]`, greater than 102 µM; as for `COc1ccc(/C=N/NC(=O)c2no[n+]([O-])c2C)cc1OC`, greater than 81.6 µM.
`Cc1c(/C=N/NC(=O)c2no[n+]([O-])c2C)no[n+]1[O-]`: in test [1], the MIC is greater than 93.6 µM.
For the molecule `Cc1c(C(=O)N/N=C/c2ccc([N+](=O)[O-])s2)no[n+]1[O-]`, the MIC in test [1] was determined as 42.1 µM (≈ 12.5 µg/mL).
Same read-out and setting: for `Cc1c(C(=O)N/N=C/c2ccccc2O)no[n+]1[O-]` the value was greater than 95.4 µM.
With `O=C(N/N=C/c1c(-c2ccccc2)no[n+]1[O-])c1cccnc1`, in test [2], the “Selectivity Index” value is 10. For the same molecule, in test [1], the minimum inhibitory concentration (MIC) amounted to 20.2 µM (≈ 6.25 µg/mL).
